pIC50: −log10 of the molar value. In brackets after ≈: the same amount, converted by molar mass. Activity calls are given as the source filed them. No cut-off for these calls is given here.
Columns and labels:
[1] = tested on: MIA PaCa-2; experiment: Growth inhibition of human MIAPaCa2 cells after 48 hrs by MTT assay; assay type: functional; conditions: MIA PaCa-2, 48 h
Summary of the method: (§1)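 Cancer cell lines sourced from the National Cancer Institute (USA). Cells kept in appropriate growth medium at 37 °C, 95% humidity, 5% CO2. Antiproliferation read by tetrazolium (MTT) assay. GI50 values were determined only for compounds selected after an initial single-concentration screen.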

[2] = tested on: Mast/stem cell growth factor receptor Kit (Homo sapiens), P10721 [A829P]; experiment: Inhibition of partial length human KIT A829P mutant expressed in mammalian expression system at 0.5 uM by KINOMEscan method relative to control
Summary of the method: (§2)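 Competition binding screen (KINOMEscan) at 0.5 μM; primary binding read out as % of control, lower values indicating stronger interaction.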

[3] = tested on: OVCAR-4; experiment: Growth inhibition of human OVCAR4 cells after 48 hrs by MTT assay; assay type: functional; conditions: OVCAR-4, 48 h; summary of the method: as §1
[4] = Half life in dog liver microsomes at 100 uM after 30 mins by LC-MS/MS analysis; assay type: ADME, Canis lupus familiaris, microsome
[5] = Ratio of Cmax in BALB/c mouse at 30 mg/kg, po to GI50 for human MIAPaCa2 cells
[6] = Tmax in BALB/c mouse at 3 mg/kg, po by LC-MS/MS analysis; assay type: ADME, organism-based; conditions: in vivo
[7] = tested on: MIA PaCa-2; experiment: Induction of apoptosis in human MIAPaCa2 cells assessed as intracellular vesicle formation after 24 hrs by scanning electron microscopy; assay type: functional, cell-based
Summary of the method: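 Cells exposed to different compound concentrations for 24 h on coverslips, fixed in 2.5% glutaraldehyde in 0.1 M phosphate buffer pH 7.2 (4 °C, 24 h), postfixed in 1% OsO4 4 h, ethanol-dehydrated, critical-point dried with HMDS, gold-coated, imaged at 20 kV.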

[8] = tested on: HL-60; experiment: Growth inhibition of human HL60 cells at 10 uM after 48 hrs by MTT assay relative to control; assay type: functional; conditions: HL-60, 48 h, read-out: GI
Summary of the method: (§3)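 Single-concentration primary screen at 10 μM by MTT assay. Cells were NCI-sourced cancer lines grown in appropriate medium at 37 °C, 95% humidity, 5% CO2. Growth inhibition is expressed relative to control.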

[9] = Thermodynamic equilibrium solubility of compound in SIF at pH 6.8 after 5 hrs by shake flask method; assay type: physicochemical; conditions: read-out: Therm_solubility
[10] = Intrinsic clearance in dog liver microsomes assessed per mg of protein at 100 uM after 30 mins by LC-MS/MS analysis; assay type: ADME, Canis lupus familiaris, microsome; conditions: read-out: CLH
Summary of the method: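 Intrinsic clearance obtained from substrate disappearance over time, reported per mg protein (microsomes, S9) or per 10^6 cells (hepatocytes).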

[11] = Half life in monkey hepatocytes at 3 uM after 180 mins by LC-MS/MS analysis; assay type: ADME, cell-based, Macaca mulatta, Hepatocyte; conditions: rhesus monkey
[12] = tested on: MCF7; experiment: Growth inhibition of human MCF7 cells at 10 uM after 48 hrs by MTT assay relative to control; assay type: functional; conditions: MCF7, 48 h, read-out: GI; summary of the method: as §3
[13] = tested on: Tyrosine-protein kinase ABL1 (Homo sapiens), P00519 [Q252H]; experiment: Inhibition of partial length human ABL1 Q252H mutant expressed in mammalian expression system at 0.5 uM by KINOMEscan method relative to control; summary of the method: as §2
[14] = tested on: Tyrosine-protein kinase ABL1 (Homo sapiens), P00519 [E255K]; experiment: Inhibition of phosphorylated partial length human ABL1 E255K mutant expressed in mammalian expression system at 0.5 uM by KINOMEscan method relative to control; summary of the method: as §2
[15] = Ratio of Cmax in Sprague-Dawley rat at 30 mg/kg, po to GI50 for human HL60 cells
[16] = AUC in BALB/c mouse at 3 mg/kg, po by LC-MS/MS analysis; assay type: ADME, organism-based; conditions: in vivo
[17] = Intrinsic clearance in rat hepatocytes assessed per million cells at 3 uM after 180 mins by LC-MS/MS analysis; assay type: ADME, cell-based, Hepatocyte; conditions: read-out: CLH
[18] = Pancreas to plasma partition coefficient, Kp of the compound in BALB/c mouse at 30 mg/kg, po measured at 1 hr; assay type: ADME, organism-based; conditions: pancreas and plasma
[19] = AUC in Sprague-Dawley rat at 3 mg/kg, po by LC-MS/MS analysis; assay type: ADME, organism-based; conditions: in vivo
[20] = target: CDK9/cyclin T1 (Homo sapiens, UniProt P50750); experiment: Inhibition of CDK9/cyclin T1 (unknown origin) using YSPTSPSYSPTSPSYSPTSPKKK as substrate after 30 mins in presence of [33P]-gamma-ATP by filter binding assay; assay type: protein-complex assay
[21] = Intrinsic clearance in monkey liver S9 fraction assessed per mg of protein preincubated for 5 mins followed by NADPH addition measured after 30 mins by LC-MS/MS analysis; assay type: ADME, tissue-based, Macaca mulatta; conditions: rhesus monkey, s9, 0.5 h
[22] = target: PRKCE (protein kinase C epsilon) (Homo sapiens, UniProt Q02156); experiment: Inhibition of partial length wild type human PRKCE expressed in mammalian expression system at 0.5 uM by KINOMEscan method relative to control; summary of the method: as §2
[23] = tested on: 786-0; experiment: Growth inhibition of human 786-0 cells after 48 hrs by MTT assay; assay type: functional; conditions: 786-0, 48 h; summary of the method: as §1
[24] = AUC (0 to infinity) in BALB/c mouse at 1 mg/kg, iv by LC-MS/MS analysis; assay type: ADME, organism-based; set-up: dose 1 mg/kg, route intravenous, time infinity; conditions: in vivo
[25] = tested on: PBL; experiment: Genotoxicity in human PBL at 0.125 to 2 ug/ml in presence of cytokinesis blocking agent cytochalasin B and liver S9 fraction by micronucleus test; assay type: toxicity, cell-based
[26] = tested on: Salmonella typhimurium; experiment: Mutagenicity in Salmonella typhimurium TA98 at 50 ug/plate in absence of liver S9 fraction by Ames test; assay type: toxicity; conditions: salmonella enterica subsp. enterica serovar typhimurium
[27] = target: Cytochrome P450 2D6 (Homo sapiens, UniProt P10635); experiment: Time-dependent inhibition of human CYP2D6 at 2 uM using fluorogenic substrate by fluorometric method; assay type: ADME
[28] = Half life in human liver microsomes at 100 uM after 30 mins by LC-MS/MS analysis; assay type: ADME, microsome
[29] = tested on: PBL; experiment: Genotoxicity in human PBL at 0.125 to 2 ug/ml in presence of cytokinesis blocking agent cytochalasin B and absence of liver S9 fraction by micronucleus test; assay type: toxicity, cell-based
[30] = Cmax in Sprague-Dawley rat at 3 mg/kg, po by LC-MS/MS analysis; assay type: ADME, organism-based; set-up: dose 3 mg/kg, route oral; conditions: in vivo
[31] = Intrinsic clearance in mouse liver microsomes assessed per mg of protein at 100 uM after 30 mins by LC-MS/MS analysis; assay type: ADME, microsome; conditions: read-out: CLH
[32] = Pancreas to plasma partition coefficient, Kp of the compound in Sprague-Dawley rat at 30 mg/kg, po measured at 8 hrs; assay type: ADME, organism-based; conditions: pancreas and plasma
[33] = Half life in BALB/c mouse at 30 mg/kg, po by LC-MS/MS analysis; assay type: ADME, organism-based; conditions: in vivo
[34] = Cmax in BALB/c mouse at 3 mg/kg, po by LC-MS/MS analysis; assay type: ADME, organism-based; set-up: dose 3 mg/kg, route oral; conditions: in vivo
[35] = tested on: PC-3; experiment: Growth inhibition of human PC3 cells at 10 uM after 48 hrs by MTT assay relative to control; assay type: functional; conditions: PC-3, 48 h, read-out: GI; summary of the method: as §3
[36] = Chemical stability of compound in hydrochloric acid buffer at pH 1.2 assessed as parent compound remaining at 120 ug/ml after 24 hrs by HPLC method; assay type: physicochemical; conditions: read-out: Stability

Sequence of Cytochrome P450 2D6 (P10635 whole entry): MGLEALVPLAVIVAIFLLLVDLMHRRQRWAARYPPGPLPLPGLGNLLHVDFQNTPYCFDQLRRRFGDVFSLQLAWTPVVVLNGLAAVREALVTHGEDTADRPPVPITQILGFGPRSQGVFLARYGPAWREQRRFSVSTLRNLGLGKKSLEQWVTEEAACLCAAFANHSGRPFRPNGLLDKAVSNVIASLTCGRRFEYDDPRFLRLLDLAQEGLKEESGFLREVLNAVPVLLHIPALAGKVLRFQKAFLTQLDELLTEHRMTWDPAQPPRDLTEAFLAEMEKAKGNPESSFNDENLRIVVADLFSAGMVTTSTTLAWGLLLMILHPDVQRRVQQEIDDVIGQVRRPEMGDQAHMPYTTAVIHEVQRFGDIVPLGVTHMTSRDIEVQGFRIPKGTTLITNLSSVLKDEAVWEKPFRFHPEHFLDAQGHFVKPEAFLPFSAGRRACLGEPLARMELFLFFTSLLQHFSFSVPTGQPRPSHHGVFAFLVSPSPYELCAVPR
Sequence of Mast/stem cell growth factor receptor Kit (Homo sapiens), P10721 [A829P] (P10721 whole entry A829P): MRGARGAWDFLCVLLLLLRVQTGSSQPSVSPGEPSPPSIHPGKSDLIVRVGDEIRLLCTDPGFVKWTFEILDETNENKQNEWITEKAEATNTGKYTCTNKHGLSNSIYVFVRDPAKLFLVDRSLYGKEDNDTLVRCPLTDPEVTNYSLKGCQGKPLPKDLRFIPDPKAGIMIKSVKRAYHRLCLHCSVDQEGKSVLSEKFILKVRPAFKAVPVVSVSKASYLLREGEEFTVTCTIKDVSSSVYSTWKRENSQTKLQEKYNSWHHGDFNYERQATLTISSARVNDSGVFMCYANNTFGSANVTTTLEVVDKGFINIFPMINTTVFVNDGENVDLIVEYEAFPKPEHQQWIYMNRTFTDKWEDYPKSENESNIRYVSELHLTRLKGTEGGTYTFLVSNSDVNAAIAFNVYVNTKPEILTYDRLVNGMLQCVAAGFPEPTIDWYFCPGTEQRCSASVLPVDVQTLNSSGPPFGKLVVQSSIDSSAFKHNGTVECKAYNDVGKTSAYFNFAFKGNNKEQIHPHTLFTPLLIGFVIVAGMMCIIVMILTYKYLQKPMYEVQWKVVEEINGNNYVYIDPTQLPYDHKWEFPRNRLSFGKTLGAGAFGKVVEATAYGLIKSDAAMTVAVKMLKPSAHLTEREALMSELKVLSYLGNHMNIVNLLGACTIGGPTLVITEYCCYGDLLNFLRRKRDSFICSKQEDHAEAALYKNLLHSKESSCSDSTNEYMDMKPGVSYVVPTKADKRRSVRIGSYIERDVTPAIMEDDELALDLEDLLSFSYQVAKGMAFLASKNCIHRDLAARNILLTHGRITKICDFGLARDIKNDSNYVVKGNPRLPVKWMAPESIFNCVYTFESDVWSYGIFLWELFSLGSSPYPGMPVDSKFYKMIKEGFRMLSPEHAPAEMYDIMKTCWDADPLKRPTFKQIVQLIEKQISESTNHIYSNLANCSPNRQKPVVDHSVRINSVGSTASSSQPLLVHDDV
Sequence of PRKCE (protein kinase C epsilon) (Q02156 whole entry): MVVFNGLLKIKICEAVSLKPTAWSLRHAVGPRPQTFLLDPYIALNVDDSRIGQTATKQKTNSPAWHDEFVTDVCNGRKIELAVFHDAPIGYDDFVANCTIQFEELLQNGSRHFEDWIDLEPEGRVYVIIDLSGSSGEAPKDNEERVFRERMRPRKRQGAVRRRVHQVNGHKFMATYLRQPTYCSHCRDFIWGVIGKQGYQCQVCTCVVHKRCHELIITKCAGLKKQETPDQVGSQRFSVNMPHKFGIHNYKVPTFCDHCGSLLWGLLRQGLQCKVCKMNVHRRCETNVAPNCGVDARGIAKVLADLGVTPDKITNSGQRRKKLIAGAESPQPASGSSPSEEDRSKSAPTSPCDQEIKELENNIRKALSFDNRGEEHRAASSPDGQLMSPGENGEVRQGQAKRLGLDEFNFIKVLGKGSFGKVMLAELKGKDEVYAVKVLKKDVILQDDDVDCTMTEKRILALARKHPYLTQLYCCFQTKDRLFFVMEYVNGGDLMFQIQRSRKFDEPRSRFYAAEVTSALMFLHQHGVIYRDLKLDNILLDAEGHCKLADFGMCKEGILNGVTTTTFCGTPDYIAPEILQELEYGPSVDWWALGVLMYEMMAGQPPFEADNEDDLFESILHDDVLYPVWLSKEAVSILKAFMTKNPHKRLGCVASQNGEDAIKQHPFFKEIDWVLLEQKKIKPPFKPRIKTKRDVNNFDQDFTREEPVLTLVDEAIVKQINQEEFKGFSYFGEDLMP
Sequence of CDK9/cyclin T1 (O60563 whole entry): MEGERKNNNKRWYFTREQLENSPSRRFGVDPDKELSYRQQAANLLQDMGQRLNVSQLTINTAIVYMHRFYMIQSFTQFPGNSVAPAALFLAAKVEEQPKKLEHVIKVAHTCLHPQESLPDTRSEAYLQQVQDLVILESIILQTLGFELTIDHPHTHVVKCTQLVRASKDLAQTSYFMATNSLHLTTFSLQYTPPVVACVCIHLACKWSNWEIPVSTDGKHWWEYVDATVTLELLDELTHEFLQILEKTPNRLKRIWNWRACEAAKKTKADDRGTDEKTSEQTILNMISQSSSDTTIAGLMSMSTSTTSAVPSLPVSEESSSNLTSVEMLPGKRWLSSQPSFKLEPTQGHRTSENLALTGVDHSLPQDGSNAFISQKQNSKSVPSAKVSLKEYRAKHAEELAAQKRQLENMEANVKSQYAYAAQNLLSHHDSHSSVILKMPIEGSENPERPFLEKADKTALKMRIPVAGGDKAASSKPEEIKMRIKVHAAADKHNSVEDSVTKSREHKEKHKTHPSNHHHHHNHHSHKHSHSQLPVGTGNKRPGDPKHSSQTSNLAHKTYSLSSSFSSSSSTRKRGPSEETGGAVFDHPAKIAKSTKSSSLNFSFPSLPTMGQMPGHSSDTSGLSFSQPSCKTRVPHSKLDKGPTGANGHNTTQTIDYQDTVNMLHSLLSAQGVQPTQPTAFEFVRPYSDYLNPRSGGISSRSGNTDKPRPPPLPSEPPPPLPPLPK
Sequence of CDK9/cyclin T1 (P50750 whole entry): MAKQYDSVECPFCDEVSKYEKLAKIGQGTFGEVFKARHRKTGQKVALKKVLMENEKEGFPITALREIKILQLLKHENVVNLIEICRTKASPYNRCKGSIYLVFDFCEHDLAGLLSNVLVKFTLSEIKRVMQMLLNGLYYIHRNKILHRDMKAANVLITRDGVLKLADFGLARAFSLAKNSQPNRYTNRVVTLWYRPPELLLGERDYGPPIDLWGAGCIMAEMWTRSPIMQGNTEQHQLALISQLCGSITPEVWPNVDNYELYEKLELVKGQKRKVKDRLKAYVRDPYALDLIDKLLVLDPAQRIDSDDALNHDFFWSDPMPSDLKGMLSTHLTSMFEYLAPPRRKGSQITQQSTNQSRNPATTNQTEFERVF

Work on `CN1CC[C@H](c2c(O)cc(O)c3c(=O)cc(/C=C/c4c(Cl)cccc4Cl)oc23)[C@H](O)C1` yielded a GI50 [1] of 1 µM, an inhibition [2] greater than 98% and a GI50 [3] of 9 µM. It also gave a half-life at 100 µM [4] of 24 min, a Ratio [5] of 4 and a Tmax [6] of 22.2 min. The Activity [7] was “Active”, the inhibition of growth at 10 µM [8] was 90% and the solubility thermodynamic at 5 h [9] was 2.18 µg/mL (≈ 4.72 µM). The microsomal CLint at 100 µM [10] was greater than 29 µL/min/mg, the half-life at 3 µM [11] was 326 min and the inhibition of growth at 10 µM [12] was 80%. It also gave an inhibition [13] greater than 98%, an inhibition [14] greater than 98% and a Ratio [15] of 4. It also gave an AUC [16] of 643 nM·h, a hepatocyte CLint at 3 µM [17] of 9.2 µL/min/1e6 cells and a Kp at 1 h [18] of 24.4. It also gave an AUC [19] of 1440 nM·h, a pIC50 [20] of 8.72 and a CLint [21] of 25 µL/min/mg. The inhibition at 0.5 µM [22] was greater than 98%, the GI50 [23] was 6 µM and the AUC(0-inf) [24] was 653 nM·h. For the same compound, the Activity [25] was “Non-Toxic”, the Activity [26] was “Non-Toxic” and the TDI [27] was “Not Active”. The half-life at 100 µM [28] was greater than 30 min, the Activity [29] was “Non-Toxic” and the Cmax [30] was 0.316 µM. The microsomal CLint at 100 µM [31] was less than 8.8 µL/min/mg, the Kp at 8 h [32] was 10.5 and the half-life [33] was 217 min. For the same compound, the Cmax [34] was 0.216 µM, the inhibition of growth at 10 µM [35] was 84% and the remaining at 24 h, 120 ug/ml [36] was 100%.
